Measured values gathered from unrelated publications.
Converted amounts (≈) assume the structure as drawn.

| SMILES | tested on | assay | system | setting | endpoint | result |
| --- | --- | --- | --- | --- | --- | --- |
| O=c1[nH]cc(F)c(=O)[nH]1 | Influenza A virus | viral replication, inhibitor, ELISA | MDCK, H1N1 | 24 h | IC50 | 50.4 µM |
| C[C@@H]1C[C@@H]([C@H](O)CC2CC(=O)NC(=O)C2)C(=O)[C@@H](C)C1 | Fusarium solani | microbial growth, broth dilution | – | – | MIC | 12 µg/mL (≈ 42.7 µM) |
| N.N.[Cl][Pt][Cl] | SU-DHL-8 | cell growth or viability, ATP luminescence | – | 10 µM, 72 h | inhibition | 100% |
| N=C(CC(O)c1cc2c(F)cc(F)cc2c2cc(C(F)(F)F)ccc12)Nc1ccc(F)c(F)c1 (stereo not shown) | Plasmodium knowlesi | parasite growth, SYBR Green | – | – | IC50 | 0.0024 µM |
| O=c1c2ccccc2[se]n1-c1ccccc1 | Enterovirus A | viral replication | Vero, EV71 | 48 h | IC50 | 7.1 µM |
| Nc1ccn([C@@H]2O[C@H](CO)[C@@H](O)C2(F)F)c(=O)n1 | Influenza A virus | viral replication, inhibitor, ELISA | MDCK, H1N1 | 24 h | IC50 | 0.64 µM |
| CC(=O)NC[C@H]1CN(c2ccc(N3CCOCC3)c(F)c2)C(=O)O1 | Enterococcus | microbial growth, broth dilution | VRE | – | MIC | 2 µg/mL (≈ 5.93 µM) |
| NC(=O)c1nc(F)c[nH]c1=O | Influenza A virus | viral replication, inhibitor | MDCK, H1N1 WSN | – | EC50 | 1.57 µM |
| CC(C)C(=O)OC[C@H]1O[C@@H](n2ccc(NO)nc2=O)[C@H](O)[C@@H]1O | Influenza A virus | viral replication, inhibitor, ELISA | MDCK, H1N1 | 24 h | IC50 | 28.3 µM |
| N=C(CC(O)c1cc2c(F)cc(F)cc2c2cc(C(F)(F)F)ccc12)Nc1cccc(F)c1 (stereo not shown) | Plasmodium knowlesi | parasite growth, SYBR Green | – | – | IC50 | 0.0064 µM |
| COC(=O)OCOc1c2n(ccc1=O)N([C@@H]1c3ccccc3SCc3c1ccc(F)c3F)[C@@H]1COCCN1C2=O | Influenza A virus | viral replication, inhibitor | H1N1 PR/8 | – | EC50 | 0.00757 µM |
| O=c1[nH]c(=O)n([C@H]2C[C@H](O)[C@@H](CO)O2)cc1F | Influenza A virus | viral replication, inhibitor, ELISA | MDCK, H1N1 | 24 h | IC50 | 30.2 µM |
| CC[C@H](C)C[C@H](C)CCCCCCCCC(=O)N[C@H]1C[C@@H](O)[C@@H](NCCN)NC(=O)[C@@H]2[C@@H](O)CCN2C(=O)[C@H]([C@H](O)CCN)NC(=O)[C@H]([C@H](O)[C@@H](O)c2ccc(O)cc2)NC(=O)[C@@H]2C[C@@H](O)CN2C(=O)[C@H]([C@@H](C)O)NC1=O | Pichia kudriavzevii | microbial killing, broth dilution | ATCC14243 | 48 h | MFC | 4 µg/mL (≈ 3.66 µM) |
